# Assay results taken from ChEMBL document CHEMBL4376814, “Novel cyclin-dependent kinase 9 (CDK9) inhibitor with suppression of cancer stemness activity against non-small-cell lung cancer” (Eur J Med Chem, 2019).
# The source made the active and inactive calls. The rule behind the calls is not given here.
# How the values were obtained:
# [1] = target: Rho-associated protein kinase 1 (Homo sapiens) (UniProt Q13464); assay: Inhibition of recombinant human ROCK1 (17 to 535 residues) at 1 uM using KEAKEKRQEQIAKR as substrate incubated for 40 mins in presence of [gamma-33P]ATP by radiometric assay relative to control
# How it was run: (§1)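 Single-point inhibition at 1 µM was measured in the Eurofins KinaseProfiler panel. Values are the mean of two independent experiments.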
# NCI-H1299 [2] = assay: Inhibition of tumorsphere formation in human H1299 cells assessed as decrease in number of spheres at 0.25 to 1 uM after 2 weeks by microscopic analysis; type: functional, cell-based
# [3] = target: Tau-tubulin kinase 1 (Homo sapiens) (UniProt Q5TCY1); assay: Inhibition of recombinant human TTBK1 (1 to 479 residues) at 1 uM using casein as substrate measured after 40 mins in presence of [gamma33P]ATP by scintillation counting method relative to control
# Chain of Tau-tubulin kinase 1 (Homo sapiens) (Q5TCY1 whole entry, the tested form may be a part): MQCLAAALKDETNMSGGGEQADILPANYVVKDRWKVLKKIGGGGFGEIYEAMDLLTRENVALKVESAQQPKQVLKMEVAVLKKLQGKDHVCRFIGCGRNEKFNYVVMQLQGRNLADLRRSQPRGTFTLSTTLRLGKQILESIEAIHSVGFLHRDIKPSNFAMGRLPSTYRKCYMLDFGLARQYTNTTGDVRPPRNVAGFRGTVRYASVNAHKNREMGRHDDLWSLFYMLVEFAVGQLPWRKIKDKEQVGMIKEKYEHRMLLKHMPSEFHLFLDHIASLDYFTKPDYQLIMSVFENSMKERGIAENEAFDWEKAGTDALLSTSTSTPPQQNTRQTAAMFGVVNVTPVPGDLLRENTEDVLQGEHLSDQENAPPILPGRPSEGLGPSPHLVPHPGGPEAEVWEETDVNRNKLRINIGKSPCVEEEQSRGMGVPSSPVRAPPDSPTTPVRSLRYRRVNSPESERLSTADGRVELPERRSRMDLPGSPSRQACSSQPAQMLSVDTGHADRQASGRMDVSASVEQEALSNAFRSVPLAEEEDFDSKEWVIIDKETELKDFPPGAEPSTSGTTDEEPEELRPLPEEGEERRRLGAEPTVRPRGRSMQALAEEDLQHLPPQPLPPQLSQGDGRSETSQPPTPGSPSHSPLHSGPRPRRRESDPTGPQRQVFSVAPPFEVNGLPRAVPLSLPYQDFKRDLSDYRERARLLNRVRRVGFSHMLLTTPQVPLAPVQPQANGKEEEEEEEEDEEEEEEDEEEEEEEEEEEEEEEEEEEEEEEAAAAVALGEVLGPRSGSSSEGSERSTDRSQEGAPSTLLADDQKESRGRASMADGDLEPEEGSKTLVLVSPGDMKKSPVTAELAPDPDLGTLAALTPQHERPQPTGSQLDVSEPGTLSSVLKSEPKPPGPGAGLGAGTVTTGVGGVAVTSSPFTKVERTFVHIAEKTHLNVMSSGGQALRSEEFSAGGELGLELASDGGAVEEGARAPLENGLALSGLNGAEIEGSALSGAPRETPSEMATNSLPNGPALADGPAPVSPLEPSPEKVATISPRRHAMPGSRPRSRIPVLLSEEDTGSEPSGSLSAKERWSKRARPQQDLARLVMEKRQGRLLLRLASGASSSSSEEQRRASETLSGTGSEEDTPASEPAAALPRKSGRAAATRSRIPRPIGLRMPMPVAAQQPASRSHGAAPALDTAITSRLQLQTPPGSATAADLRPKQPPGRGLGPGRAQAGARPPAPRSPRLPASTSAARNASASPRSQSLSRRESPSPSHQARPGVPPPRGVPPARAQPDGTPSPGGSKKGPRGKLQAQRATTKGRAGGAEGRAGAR
# [4] = target: Tyrosine-protein kinase HCK (Homo sapiens) (UniProt P08631); assay: Inhibition of recombinant human activated HCK (230 to 497 residues) at 1 uM using GGMEDIYFEFMGGKKK as substrate measured after 40 mins in presence of [gamma33P]ATP by scintillation counting method relative to control
# Chain of Tyrosine-protein kinase HCK (Homo sapiens) (P08631 2-526 limits assumed): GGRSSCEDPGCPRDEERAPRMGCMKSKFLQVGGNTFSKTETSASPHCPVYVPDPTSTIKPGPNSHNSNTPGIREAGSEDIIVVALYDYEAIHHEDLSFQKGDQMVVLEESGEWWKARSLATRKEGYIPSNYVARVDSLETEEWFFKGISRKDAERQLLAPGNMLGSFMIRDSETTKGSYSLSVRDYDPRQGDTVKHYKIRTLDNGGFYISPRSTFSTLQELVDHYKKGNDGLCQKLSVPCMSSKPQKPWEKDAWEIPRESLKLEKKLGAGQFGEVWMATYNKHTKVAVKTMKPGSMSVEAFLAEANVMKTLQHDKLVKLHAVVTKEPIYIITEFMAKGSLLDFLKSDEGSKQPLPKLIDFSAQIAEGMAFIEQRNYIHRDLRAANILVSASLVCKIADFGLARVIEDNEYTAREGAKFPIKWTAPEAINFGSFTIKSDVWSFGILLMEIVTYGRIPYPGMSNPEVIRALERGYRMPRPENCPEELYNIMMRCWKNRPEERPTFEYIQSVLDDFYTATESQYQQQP
# [5] = target: Mitogen-activated protein kinase kinase kinase 2 (Homo sapiens) (UniProt Q9Y2U5); assay: Inhibition of full-length recombinant human MEKK2 at 1 uM using myelin basic protein as substrate measured after 40 mins in presence of [gamma33P]ATP by scintillation counting method relative to control
# Chain of Mitogen-activated protein kinase kinase kinase 2 (Homo sapiens) (Q9Y2U5 whole entry): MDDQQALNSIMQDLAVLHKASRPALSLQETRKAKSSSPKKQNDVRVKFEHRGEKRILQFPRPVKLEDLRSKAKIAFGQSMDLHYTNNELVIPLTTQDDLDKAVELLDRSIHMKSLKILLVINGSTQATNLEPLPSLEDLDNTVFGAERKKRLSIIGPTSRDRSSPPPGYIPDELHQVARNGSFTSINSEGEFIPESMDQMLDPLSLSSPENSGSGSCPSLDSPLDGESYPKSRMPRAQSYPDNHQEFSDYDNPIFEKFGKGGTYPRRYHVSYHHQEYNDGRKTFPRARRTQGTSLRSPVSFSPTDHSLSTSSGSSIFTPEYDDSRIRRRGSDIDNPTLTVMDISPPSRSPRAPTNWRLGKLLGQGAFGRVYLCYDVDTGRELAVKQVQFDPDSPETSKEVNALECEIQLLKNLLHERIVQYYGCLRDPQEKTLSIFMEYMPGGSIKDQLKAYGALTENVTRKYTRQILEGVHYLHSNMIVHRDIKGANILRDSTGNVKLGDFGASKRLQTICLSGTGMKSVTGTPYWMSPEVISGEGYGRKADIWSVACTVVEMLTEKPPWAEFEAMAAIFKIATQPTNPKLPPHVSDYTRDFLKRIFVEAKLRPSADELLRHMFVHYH
# How it was run: (§2)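 Percent inhibition of kinase activity at a single compound concentration, measured by the outsourced Eurofins KinaseProfiler panel. Values are the mean of two independent experiments.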
# [6] = tested on: Proto-oncogene tyrosine-protein kinase Src (Homo sapiens), P12931 [T341M]; assay: Inhibition of recombinant full-length human Src T341M mutant at 1 uM using GGEEEEYFELVKKKK as substrate measured after 40 mins in presence of [gamma33P]ATP by scintillation counting method relative to control
# Chain of Proto-oncogene tyrosine-protein kinase Src (Homo sapiens), P12931 [T341M] (P12931 whole entry T341M, looked up): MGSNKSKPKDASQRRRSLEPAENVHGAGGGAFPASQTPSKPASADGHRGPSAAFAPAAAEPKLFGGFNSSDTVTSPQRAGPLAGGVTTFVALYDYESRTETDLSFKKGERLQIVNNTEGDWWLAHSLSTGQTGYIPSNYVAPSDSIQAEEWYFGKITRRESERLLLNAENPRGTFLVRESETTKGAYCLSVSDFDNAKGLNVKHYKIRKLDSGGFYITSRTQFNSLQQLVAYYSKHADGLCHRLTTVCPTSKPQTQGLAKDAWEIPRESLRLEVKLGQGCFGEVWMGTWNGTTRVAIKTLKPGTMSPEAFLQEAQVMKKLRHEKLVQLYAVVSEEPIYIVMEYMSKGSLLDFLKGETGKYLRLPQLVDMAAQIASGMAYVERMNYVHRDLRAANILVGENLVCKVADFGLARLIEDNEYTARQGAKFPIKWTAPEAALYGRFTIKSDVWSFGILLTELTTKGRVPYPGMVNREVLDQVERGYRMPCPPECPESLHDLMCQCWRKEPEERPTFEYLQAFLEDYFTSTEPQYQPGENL
# [7] = target: Serine/threonine-protein kinase pim-3 (Homo sapiens) (UniProt Q86V86); assay: Inhibition of recombinant human Pim-3 (2 to end residues) at 1 uM using RSRHSSYPAGT as substrate measured after 40 mins in presence of [gamma33P]ATP by scintillation counting method relative to control
# [8] = tested on: Angiopoietin-1 receptor (Homo sapiens), Q02763 [Q939H,Q940H,R849W]; assay: Inhibition of human Tie2 Q939H/Q940H/R849W mutant (771 to end residues) at 1 uM using EFPIYDFLPAKKK as substrate measured after 40 mins in presence of [gamma33P]ATP by scintillation counting method relative to control; how it was run: as §1
# [9] = target: Cyclin-dependent kinase 5/CDK5 activator 1 (Homo sapiens) (UniProt Q00535+Q15078); assay: Inhibition of recombinant full-length human CDK5/p25 at 1 uM using Histone H1 as substrate measured after 40 mins in presence of [gamma33P]ATP by scintillation counting method relative to control; type: protein-complex assay
# [10] = target: Calcium/calmodulin-dependent protein kinase type 1B (Homo sapiens) (UniProt Q6P2M8); assay: Inhibition of full-length recombinant human CaMK1 beta at 1 uM using KKLRRTLSFAEPG as substrate measured after 40 mins in presence of [gamma33P]ATP by scintillation counting method relative to control; how it was run: as §1
# Chain of Calcium/calmodulin-dependent protein kinase type 1B (Homo sapiens) (Q6P2M8 whole entry): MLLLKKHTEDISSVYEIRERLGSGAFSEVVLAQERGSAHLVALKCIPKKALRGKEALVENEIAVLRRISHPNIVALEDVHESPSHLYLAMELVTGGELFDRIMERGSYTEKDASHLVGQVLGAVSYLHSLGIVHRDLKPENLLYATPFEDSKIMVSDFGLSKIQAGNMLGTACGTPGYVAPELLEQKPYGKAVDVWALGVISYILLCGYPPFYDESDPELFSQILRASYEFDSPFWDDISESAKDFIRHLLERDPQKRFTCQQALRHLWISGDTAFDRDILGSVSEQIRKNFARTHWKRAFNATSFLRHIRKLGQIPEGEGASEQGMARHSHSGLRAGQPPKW
# NCI-H1299 [11] = assay: Inhibition of tumorsphere formation in human H1299 cells assessed as reduction in side population ratio at 0.25 to 1 uM by PI/Hoechst 33342 staining based flow cytometry; type: functional, cell-based
# Hep 3B2 = assay: Antiproliferative activity against human Hep3B cells assessed as inhibition of cell viability after 72 hrs by CCK-8 assay; type: functional, cell-based
# How it was run: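 Cells kept at 37 °C, 5% CO2 in DMEM or RPMI-1640 with 10% FBS and 1% penicillin/streptomycin, then seeded at 3000 cells/well (adherent) or 10,000 cells/well (suspension). Exposed to a range of concentrations for 72 h. CCK-8 added for 1-4 h before reading A450. […] Three independent experiments.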
# [12] = target: Tyrosine-protein kinase Fes/Fps (Homo sapiens) (UniProt P07332); assay: Inhibition of recombinant human FES (2 to end residues) at 1 uM using poly(Glu, Tyr) 4:1 as substrate measured after 40 mins in presence of [gamma33P]ATP by scintillation counting method relative to control
# [13] = tested on: Serine/threonine-protein kinase Chk2 (Homo sapiens), O96017 [I157T]; assay: Inhibition of recombinant human CHK2 I157T mutant (5 to end residues) at 1 uM using KKKVSRSGLYRSPSMPENLNRPR as substrate measured after 40 mins in presence of [gamma33P]ATP by scintillation counting method relative to control; how it was run: as §1
# Chain of Serine/threonine-protein kinase Chk2 (Homo sapiens), O96017 [I157T] (O96017 whole entry I157T): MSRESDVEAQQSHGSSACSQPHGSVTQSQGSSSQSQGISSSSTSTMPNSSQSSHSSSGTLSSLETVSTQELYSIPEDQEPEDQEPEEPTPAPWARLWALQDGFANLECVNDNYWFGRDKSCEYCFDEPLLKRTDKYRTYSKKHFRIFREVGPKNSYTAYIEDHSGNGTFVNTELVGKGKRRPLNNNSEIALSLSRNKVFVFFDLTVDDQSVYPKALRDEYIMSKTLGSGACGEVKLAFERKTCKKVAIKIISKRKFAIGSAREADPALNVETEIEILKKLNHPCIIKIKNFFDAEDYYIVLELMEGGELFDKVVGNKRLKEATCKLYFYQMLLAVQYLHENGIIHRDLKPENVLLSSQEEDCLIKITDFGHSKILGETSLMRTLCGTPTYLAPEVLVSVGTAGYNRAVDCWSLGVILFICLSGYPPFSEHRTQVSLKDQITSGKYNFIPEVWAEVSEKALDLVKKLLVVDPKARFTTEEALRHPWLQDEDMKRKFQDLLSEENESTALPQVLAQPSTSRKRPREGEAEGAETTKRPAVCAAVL
# A549 = assay: Downregulation of NANOG in human A549 cells at 0.25 to 1 uM by Western blot analysis; type: functional, cell-based
# [14] = target: Serine/threonine-protein kinase Chk2 (Homo sapiens) (UniProt O96017); assay: Inhibition of recombinant human CHK2 (5 to end residues) at 1 uM using KKKVSRSGLYRSPSMPENLNRPR as substrate measured after 40 mins in presence of [gamma33P]ATP by scintillation counting method relative to control; how it was run: as §1
# Chain of Serine/threonine-protein kinase Chk2 (Homo sapiens) (O96017 whole entry): as the sequence (O96017 whole entry I157T) above, with T157I counted along it
# [15] = target: Activin receptor type-2A (Homo sapiens) (UniProt P27037); assay: Inhibition of recombinant human ACTR2 (162 to end residues) at 1 uM using casein as substrate measured after 120 mins in presence of [gamma33P]ATP by scintillation counting method relative to control
# Chain of Activin receptor type-2A (Homo sapiens) (P27037 whole entry): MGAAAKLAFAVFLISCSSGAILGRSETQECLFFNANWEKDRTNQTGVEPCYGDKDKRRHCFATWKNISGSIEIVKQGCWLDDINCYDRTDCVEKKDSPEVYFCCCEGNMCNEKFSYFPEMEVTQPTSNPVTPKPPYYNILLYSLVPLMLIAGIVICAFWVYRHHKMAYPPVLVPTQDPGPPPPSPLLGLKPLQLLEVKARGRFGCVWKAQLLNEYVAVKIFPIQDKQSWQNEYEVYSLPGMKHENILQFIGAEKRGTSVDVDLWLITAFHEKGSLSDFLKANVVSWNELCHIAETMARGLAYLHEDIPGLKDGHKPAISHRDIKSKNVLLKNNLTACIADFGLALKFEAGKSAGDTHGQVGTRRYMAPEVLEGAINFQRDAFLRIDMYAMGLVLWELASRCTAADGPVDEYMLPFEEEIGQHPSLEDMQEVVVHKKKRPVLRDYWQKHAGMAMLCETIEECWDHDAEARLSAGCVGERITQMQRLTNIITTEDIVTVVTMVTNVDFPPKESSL
# [16] = target: Non-receptor tyrosine-protein kinase TYK2 (Homo sapiens) (UniProt P29597); assay: Inhibition of human TYK2 (875 to end residues) at 1 uM using GGMEDIYFEFMGGKKK as substrate measured after 40 mins in presence of [gamma33P]ATP by scintillation counting method relative to control; how it was run: as §2
# [17] = target: Mitogen-activated protein kinase kinase kinase 10 (Homo sapiens) (UniProt Q02779); assay: Inhibition of recombinant human MLK2 (1 to 449 residues) at 1 uM using myelin basic protein as substrate measured after 40 mins in presence of [gamma33P]ATP by scintillation counting method relative to control
# SiHa = assay: Antiproliferative activity against human SiHa cells assessed as inhibition of cell viability at 500 nM after 72 hrs by CCK-8 assay relative to control; type: functional
# How it was run: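 Single-concentration viability screen using CCK-8. Cells were seeded at 3000/well and treated for 72 h. A450 read after 1-4 h with reagent. Percent inhibition calculated against untreated control and blank wells as (Ac−As)/(Ac−Ab)×100%.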
# [18] = tested on: RAC-gamma serine/threonine-protein kinase (Homo sapiens), Q9Y243 [S472D]; assay: Inhibition of recombinant human pkb-gamma S472D mutant (117 to end residues) S472D mutant at 1 uM using GRPRTSSFAEGKK as substrate measured after 40 mins in presence of [gamma33P]ATP by scintillation counting method relative to control
# Chain of RAC-gamma serine/threonine-protein kinase (Homo sapiens), Q9Y243 [S472D] (Q9Y243 whole entry S472D): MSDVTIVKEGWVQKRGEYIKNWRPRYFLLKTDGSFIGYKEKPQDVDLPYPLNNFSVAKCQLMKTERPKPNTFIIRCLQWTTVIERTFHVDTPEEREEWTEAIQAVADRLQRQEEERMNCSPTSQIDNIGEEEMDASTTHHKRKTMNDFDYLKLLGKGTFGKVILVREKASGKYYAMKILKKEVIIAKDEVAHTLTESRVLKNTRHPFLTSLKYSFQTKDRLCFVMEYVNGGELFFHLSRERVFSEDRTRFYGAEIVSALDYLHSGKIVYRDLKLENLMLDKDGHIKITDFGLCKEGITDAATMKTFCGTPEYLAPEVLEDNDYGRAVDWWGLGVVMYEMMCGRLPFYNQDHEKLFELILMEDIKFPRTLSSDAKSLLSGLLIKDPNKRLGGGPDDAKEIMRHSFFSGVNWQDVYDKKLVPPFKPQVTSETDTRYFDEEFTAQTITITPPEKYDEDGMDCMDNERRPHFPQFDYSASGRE
smiles,measurement,setting,value
CN(C)C(=O)c1cc2cnc(Nc3ccc(NC(=O)CCCCCCCN=C=S)cc3)nc2n1C1CCCC1,inhibition,[1],11%
same,inhibition,NCI-H1299 [2],Active
same,inhibition,[3],-7%
same,inhibition,[4],5%
same,inhibition,[5],27%
same,inhibition,[6],20%
same,inhibition,[7],-8%
same,inhibition,[8],12%
same,inhibition,[9],63%
same,inhibition,[10],11%
same,inhibition,NCI-H1299 [11],Active
same,IC50,Hep 3B2,5.61 µM
same,inhibition,[12],7%
same,inhibition,[13],43%
same,Activity,A549,Active
same,inhibition,[14],32%
same,inhibition,[15],0%
same,inhibition,[16],4%
same,inhibition,[17],65%
same,inhibition at 0.5 µM,SiHa,11%
same,inhibition,[18],10%
